Activity calls are given as the source filed them. No cut-off for these calls is given here.
What was measured:
[1] = Tmax in fasted male beagle dog at 1 mg/kg, po; format: ADME, organism-based, Canis lupus familiaris; conditions: in vivo
Outline: (§1)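 Single-dose PK: i.v. and oral dosing in Crl:CD(SD) rats and beagle dogs, plus a pilot oral nasogastric study in Cynomolgus monkeys using a Type IV lipid formulation. Rat i.v. vehicle was 80% cosolvent. Monkeys were fasted from 2 h before until 2 h after dosing, n=3 per sex. Rats also received [14C]-labelled compound orally at 50 mg/kg, with total radioactivity followed. Parameters are means; monkey values are medians.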

[2] = system: Plasma; assay: Plasma concentration in Wistar rat at 30 mg/kg, po administered as single dose; format: ADME, organism-based; conditions: in vivo
[3] = Tmax in male Crl:CD(SD) rat at 4.5 mg/kg, po; format: ADME, organism-based; conditions: in vivo; outline: as §1
[4] = Tmax in male beagle dog at 0.5 mg/kg, iv administered as infusion; format: ADME, organism-based, Canis lupus familiaris; conditions: in vivo; outline: as §1
[5] = Terminal elimination half life in fasted female cynomolgus monkey at 9 mg/kg, po administered as single dose; format: ADME, organism-based, Macaca fascicularis; conditions: in vivo, read-out: beta t1/2 (converted); outline: as §1
[6] = Plasma concentration in Wistar rat at 1 mg/kg, po after 75 mins; format: ADME, organism-based
Outline: (§2)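 Plasma levels taken right after the Vogel test (~75 min after oral dose) following single oral doses in lipid-based formulations; data pooled from four experiments; mean±SD.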

[7] = Cmax in male beagle dog at 0.5 mg/kg, iv administered as infusion; format: ADME, organism-based, Canis lupus familiaris; design: dose 0.5 mg/kg, route intravenous; conditions: in vivo
[8] = target: Metabotropic glutamate receptor 1 (Rattus norvegicus) (UniProt P23385); assay: Negative allosteric modulation of mGluR1 in newborn Sprague-Dawley rat cerebelli assessed as reduction of DHPG-induced cytosolic Ca2+ influx after 10 to 20 mins by fluo-4/AM-dye based fluorometric analysis; format: functional
Chain of Metabotropic glutamate receptor 1 (Rattus norvegicus) (P23385 19-1199 limits assumed): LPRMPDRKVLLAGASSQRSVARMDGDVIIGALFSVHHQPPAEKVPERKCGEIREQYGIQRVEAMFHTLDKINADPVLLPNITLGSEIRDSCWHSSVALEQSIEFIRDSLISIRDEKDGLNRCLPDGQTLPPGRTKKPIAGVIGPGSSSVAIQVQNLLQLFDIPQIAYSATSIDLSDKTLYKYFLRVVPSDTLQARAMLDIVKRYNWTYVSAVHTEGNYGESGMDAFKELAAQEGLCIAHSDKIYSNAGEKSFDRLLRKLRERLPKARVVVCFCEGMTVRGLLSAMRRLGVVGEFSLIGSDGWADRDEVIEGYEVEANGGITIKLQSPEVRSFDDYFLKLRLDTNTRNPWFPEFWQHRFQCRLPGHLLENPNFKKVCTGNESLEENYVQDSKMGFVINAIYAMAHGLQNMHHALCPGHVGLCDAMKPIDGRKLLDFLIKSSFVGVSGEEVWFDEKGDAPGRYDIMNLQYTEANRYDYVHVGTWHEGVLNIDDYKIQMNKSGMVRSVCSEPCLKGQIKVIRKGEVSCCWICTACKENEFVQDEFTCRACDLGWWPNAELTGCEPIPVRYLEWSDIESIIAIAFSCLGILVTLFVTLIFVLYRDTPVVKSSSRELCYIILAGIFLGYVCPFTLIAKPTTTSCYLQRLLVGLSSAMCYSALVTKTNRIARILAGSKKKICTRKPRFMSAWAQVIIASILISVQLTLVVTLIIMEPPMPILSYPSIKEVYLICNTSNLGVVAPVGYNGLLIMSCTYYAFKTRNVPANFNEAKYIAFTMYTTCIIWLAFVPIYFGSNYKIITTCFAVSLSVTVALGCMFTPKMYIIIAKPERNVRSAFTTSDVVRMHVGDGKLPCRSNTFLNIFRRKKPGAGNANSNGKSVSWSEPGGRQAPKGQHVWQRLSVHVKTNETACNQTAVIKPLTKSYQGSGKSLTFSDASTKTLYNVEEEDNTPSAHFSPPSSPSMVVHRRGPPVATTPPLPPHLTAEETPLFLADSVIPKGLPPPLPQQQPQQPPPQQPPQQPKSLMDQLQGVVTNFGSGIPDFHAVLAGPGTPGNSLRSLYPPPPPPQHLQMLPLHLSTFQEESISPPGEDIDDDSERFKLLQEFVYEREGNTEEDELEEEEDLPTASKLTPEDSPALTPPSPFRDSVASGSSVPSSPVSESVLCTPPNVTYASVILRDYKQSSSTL

[9] = Terminal elimination half life in male Crl:CD(SD) rat at 4.5 mg/kg, po; format: ADME, organism-based; conditions: in vivo, read-out: beta t1/2 (converted); outline: as §1
[10] = Volume of distribution in female beagle dog at 0.5 mg/kg, iv administered as infusion; format: ADME, organism-based, Canis lupus familiaris; conditions: in vivo; outline: as §1
[11] = Terminal elimination half life in female Crl:CD(SD) rat at 0.5 mg/kg, iv; format: ADME, organism-based; conditions: in vivo, read-out: beta t1/2 (converted); outline: as §1
[12] = Clearance in female Crl:CD(SD) rat at 0.5 mg/kg, iv; format: ADME, organism-based; conditions: in vivo
[13] = AUC in female beagle dog at 0.5 mg/kg, iv administered as infusion; format: ADME, organism-based, Canis lupus familiaris; conditions: in vivo
[14] = AUC(0 to 8 hrs) in fasted female cynomolgus monkey at 9 mg/kg, po administered as single dose; format: ADME, organism-based, Macaca fascicularis; design: time < 6 hr, dose 9 mg/kg, route oral; conditions: in vivo
[15] = Plasma concentration in Wistar rat at 0.5 mg/kg, po after 75 mins; format: ADME, organism-based; outline: as §2
[16] = Terminal elimination half life in fasted male cynomolgus monkey at 9 mg/kg, po administered as single dose; format: ADME, organism-based, Macaca fascicularis; conditions: in vivo, read-out: beta t1/2 (converted); outline: as §1
[17] = AUC in female Crl:CD(SD) rat at 4.5 mg/kg, po; format: ADME, organism-based; conditions: in vivo
[18] = Plasma protein binding in dog; format: ADME, cell-free, Canis lupus familiaris; conditions: read-out: PPB (converted)
[19] = Terminal elimination half life in male beagle dog at 0.5 mg/kg, iv administered as infusion; format: ADME, organism-based, Canis lupus familiaris; conditions: in vivo, read-out: beta t1/2 (converted); outline: as §1
[20] = AUC in male Crl:CD(SD) rat at 4.5 mg/kg, po; format: ADME, organism-based; conditions: in vivo
[21] = Tmax in female beagle dog at 0.5 mg/kg, iv administered as infusion; format: ADME, organism-based, Canis lupus familiaris; conditions: in vivo; outline: as §1
[22] = system: Rattus norvegicus; assay: Toxicity in po dosed Harlan-Wistar rat assessed as effect on ambulatory movement at 10 to 30 mg/kg, po by photocell-based activity monitor test; format: organism-based; conditions: in vivo
Outline: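 Male Wistar rats were given 0, 10, 30 or 50 mg/kg p.o. Spontaneous locomotor activity (ambulatory movement) was recorded in a photocell-based activity monitor.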

[23] = Plasma concentration in Wistar rat at 10 mg/kg, po qd measured after first dosing during Vogel punished drinking conflict test; format: ADME, organism-based
Outline: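 Vogel punished-drinking test in rats after 24 h water deprivation, with 60 s unpunished drinking; oral 10 mg/kg given once daily for 19 days, vehicle group dosed only on Day 19 as first-dose control; plasma sampled right after test; n=10 per group; ANOVA with Duncan post-hoc.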

[24] = target: Metabotropic glutamate receptor 5 (Homo sapiens, UniProt P41594); assay: Displacement of [3H]M-MPEP from mGluR5 in male human post mortem parietal cortical tissue after 30 mins by scintillation counting method
Chain of Metabotropic glutamate receptor 5 (Homo sapiens, UniProt P41594) (P41594 whole entry): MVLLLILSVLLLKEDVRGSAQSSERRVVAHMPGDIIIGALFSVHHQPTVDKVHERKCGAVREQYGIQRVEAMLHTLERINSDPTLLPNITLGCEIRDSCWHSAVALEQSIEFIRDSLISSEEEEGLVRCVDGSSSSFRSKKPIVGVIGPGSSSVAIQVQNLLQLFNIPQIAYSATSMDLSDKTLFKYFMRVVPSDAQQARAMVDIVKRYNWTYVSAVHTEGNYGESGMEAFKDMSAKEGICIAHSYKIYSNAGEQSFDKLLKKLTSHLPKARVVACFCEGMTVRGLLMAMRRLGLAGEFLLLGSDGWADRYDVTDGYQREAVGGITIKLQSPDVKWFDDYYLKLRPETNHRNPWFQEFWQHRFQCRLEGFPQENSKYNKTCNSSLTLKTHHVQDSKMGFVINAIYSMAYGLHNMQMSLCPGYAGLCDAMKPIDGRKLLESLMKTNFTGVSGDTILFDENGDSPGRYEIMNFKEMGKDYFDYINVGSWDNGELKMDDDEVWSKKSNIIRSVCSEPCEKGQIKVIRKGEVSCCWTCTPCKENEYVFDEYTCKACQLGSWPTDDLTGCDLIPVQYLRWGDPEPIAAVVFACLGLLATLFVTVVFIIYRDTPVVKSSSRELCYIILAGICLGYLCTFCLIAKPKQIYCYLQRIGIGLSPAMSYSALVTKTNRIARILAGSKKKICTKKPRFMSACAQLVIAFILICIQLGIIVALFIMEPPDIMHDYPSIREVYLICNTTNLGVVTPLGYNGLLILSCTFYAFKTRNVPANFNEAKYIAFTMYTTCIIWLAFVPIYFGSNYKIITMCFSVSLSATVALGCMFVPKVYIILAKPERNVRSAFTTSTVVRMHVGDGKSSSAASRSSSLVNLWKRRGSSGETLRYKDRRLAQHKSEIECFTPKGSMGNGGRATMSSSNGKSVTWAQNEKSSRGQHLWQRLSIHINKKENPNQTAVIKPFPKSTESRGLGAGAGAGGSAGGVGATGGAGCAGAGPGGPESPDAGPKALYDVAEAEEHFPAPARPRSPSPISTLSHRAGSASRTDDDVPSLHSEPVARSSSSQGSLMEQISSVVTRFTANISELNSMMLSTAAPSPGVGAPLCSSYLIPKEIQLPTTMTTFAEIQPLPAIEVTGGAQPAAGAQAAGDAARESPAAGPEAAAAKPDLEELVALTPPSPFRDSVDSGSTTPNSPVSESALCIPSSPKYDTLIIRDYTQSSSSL

[25] = system: Liver; assay: Intrinsic clearance in rat liver microsomes at 2.5 uM assessed per gram of liver; format: ADME, microsome
[26] = AUC in fasted female beagle dog at 1 mg/kg, po; format: ADME, organism-based, Canis lupus familiaris; conditions: in vivo
[27] = system: Liver; assay: Intrinsic clearance in human liver microsomes at 2.5 uM assessed per gram of liver; format: ADME, microsome
[28] = AUC(0 to 8 hrs) in fasted male cynomolgus monkey at 9 mg/kg, po administered as single dose; format: ADME, organism-based, Macaca fascicularis; design: dose 9 mg/kg, time < 6 hr, route oral; conditions: in vivo
[29] = Volume of distribution in male Crl:CD(SD) rat at 0.5 mg/kg, iv; format: ADME, organism-based; conditions: in vivo; outline: as §1
[30] = target: T1, Cytochrome P450 1A2 (Homo sapiens, UniProt P05177); assay: Inhibition of CYP1A2 in human liver microsomes; format: ADME
T1 sequence (P05177 whole entry): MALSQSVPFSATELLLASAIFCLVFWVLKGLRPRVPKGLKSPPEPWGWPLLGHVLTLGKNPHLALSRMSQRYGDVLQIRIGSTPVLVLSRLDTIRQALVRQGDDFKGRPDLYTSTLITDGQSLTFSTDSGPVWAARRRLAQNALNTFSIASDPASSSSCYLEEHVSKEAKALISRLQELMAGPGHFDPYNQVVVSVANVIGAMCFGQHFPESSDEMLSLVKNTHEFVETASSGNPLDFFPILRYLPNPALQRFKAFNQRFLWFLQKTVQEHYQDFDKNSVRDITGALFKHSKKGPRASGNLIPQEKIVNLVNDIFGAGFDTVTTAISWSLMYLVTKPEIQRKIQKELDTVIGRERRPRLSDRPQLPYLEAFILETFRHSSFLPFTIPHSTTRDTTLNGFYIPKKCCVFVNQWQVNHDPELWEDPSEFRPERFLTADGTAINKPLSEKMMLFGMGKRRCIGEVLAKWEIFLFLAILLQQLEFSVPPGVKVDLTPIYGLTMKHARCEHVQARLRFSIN

[31] = Terminal elimination half life in female beagle dog at 0.5 mg/kg, iv administered as infusion; format: ADME, organism-based, Canis lupus familiaris; conditions: in vivo, read-out: beta t1/2 (converted); outline: as §1
[32] = target: Metabotropic glutamate receptor 5 (Rattus norvegicus, UniProt P31424); assay: Displacement of [3H]M-MPEP from mGluR5 in Sprague-Dawley rat cerebrocortical membranes after 60 mins
Chain of Metabotropic glutamate receptor 5 (Rattus norvegicus, UniProt P31424) (P31424 whole entry): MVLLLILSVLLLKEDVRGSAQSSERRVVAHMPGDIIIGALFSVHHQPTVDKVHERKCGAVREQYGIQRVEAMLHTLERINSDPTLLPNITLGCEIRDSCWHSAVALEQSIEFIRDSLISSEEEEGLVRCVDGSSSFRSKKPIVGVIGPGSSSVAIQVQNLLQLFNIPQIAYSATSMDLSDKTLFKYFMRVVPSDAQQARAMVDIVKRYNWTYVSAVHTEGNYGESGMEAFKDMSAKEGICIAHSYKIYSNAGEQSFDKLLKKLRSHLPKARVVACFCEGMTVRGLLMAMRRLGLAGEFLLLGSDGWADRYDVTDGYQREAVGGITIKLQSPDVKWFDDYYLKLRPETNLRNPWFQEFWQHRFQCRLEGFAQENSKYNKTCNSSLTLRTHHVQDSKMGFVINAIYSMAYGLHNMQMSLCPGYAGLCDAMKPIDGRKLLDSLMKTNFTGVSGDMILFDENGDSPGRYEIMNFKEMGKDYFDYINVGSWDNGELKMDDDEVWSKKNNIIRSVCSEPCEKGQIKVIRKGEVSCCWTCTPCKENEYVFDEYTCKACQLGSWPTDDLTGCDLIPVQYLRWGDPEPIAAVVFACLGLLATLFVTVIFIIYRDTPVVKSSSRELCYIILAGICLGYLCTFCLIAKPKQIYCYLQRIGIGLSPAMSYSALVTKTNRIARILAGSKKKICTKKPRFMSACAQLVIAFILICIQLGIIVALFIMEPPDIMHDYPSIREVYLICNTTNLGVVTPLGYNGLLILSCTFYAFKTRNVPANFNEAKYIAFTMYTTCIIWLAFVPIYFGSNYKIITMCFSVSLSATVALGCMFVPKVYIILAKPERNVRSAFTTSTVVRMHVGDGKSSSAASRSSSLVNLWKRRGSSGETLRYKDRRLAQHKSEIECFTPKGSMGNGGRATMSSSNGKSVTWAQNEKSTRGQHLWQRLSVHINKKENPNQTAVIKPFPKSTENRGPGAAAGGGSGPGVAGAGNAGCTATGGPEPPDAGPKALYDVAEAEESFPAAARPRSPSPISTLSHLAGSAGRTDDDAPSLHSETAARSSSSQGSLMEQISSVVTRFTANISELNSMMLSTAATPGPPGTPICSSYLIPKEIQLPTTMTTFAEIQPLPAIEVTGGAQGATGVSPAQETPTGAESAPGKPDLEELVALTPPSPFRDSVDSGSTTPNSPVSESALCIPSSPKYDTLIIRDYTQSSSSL

[33] = system: Rattus norvegicus; assay: Anxiolytic activity in po dosed Wistar rat assessed as increase in water drinking time during punished period administered as suspension by Vogel punished drinking conflict test; format: functional; conditions: read-out: MED
Outline: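 Vogel punished-drinking test in rats, single i.p. or p.o. dose as suspension in 5% Tween 80; plasma sampled ~45 min after i.p. or ~75 min after p.o. dosing.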

[34] = Plasma concentration in po dosed Wistar rat dosed 1 hr prior to first daily trial by Morris water maze test; format: ADME, organism-based
[35] = Volume of distribution in female Crl:CD(SD) rat at 0.5 mg/kg, iv; format: ADME, organism-based; conditions: in vivo; outline: as §1
[36] = Tmax in fasted male cynomolgus monkey at 9 mg/kg, po administered as single dose; format: ADME, organism-based, Macaca fascicularis; conditions: in vivo; outline: as §1
[37] = target: Cytochrome P450 2C9 (Homo sapiens, UniProt P11712); assay: Inhibition of CYP2C9 in human liver microsomes; format: ADME
Chain of Cytochrome P450 2C9 (P11712 whole entry): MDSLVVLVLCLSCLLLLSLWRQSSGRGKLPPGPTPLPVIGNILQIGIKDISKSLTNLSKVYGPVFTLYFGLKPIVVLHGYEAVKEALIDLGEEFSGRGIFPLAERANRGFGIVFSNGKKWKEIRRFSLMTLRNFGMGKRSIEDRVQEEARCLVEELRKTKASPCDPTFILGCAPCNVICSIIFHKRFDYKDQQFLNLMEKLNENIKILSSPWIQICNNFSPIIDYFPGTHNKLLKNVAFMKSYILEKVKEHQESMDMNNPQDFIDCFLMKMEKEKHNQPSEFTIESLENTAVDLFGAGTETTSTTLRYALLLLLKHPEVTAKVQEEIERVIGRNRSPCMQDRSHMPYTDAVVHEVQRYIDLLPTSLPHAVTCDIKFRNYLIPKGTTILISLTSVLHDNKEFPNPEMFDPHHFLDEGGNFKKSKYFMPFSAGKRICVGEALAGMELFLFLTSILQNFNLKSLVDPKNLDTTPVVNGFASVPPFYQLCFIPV

In the case of `N#Cc1cccc(S(=O)(=O)c2cnc3cc(F)ccc3c2-c2ccc(Cl)cc2)c1`, the Tmax [1] is reported as 0.75 h, the concentration [2] is reported as 986 nM and the Tmax [3] is reported as 0.75 h. It also gave a Tmax [4] of 0.5 h, a half-life [5] of 2.1 h and a concentration at 1.25 h [6] of 99 nM. For the same compound, the Cmax [7] was 1540 nM, the Activity [8] was “Active” and the half-life [9] was 7.06 h. It also gave a Vd [10] of 9.2 L/kg, a half-life [11] of 7.79 h and a clearance [12] of 14.3 mL/min/kg. The AUC [13] was 2.22 µM·h, the AUC(0-t) at 6 h [14] was 0.087 µM·h and the concentration at 1.25 h [15] was 34.8 nM. It also gave a half-life [16] of 1.4 h, an AUC [17] of 7.3 µM·h and a fraction unbound [18] of 0.0025. It also gave a half-life [19] of 12.2 h, an AUC [20] of 2.19 µM·h and a Tmax [21] of 0.5 h. For the same compound, the Activity [22] was “Non-Toxic”, the concentration at 1 day [23] was 787 nM and the Ki [24] was 10.8 nM. It also gave a CLint [25] of 0.25 mL/min/g, an AUC [26] of 1.68 µM·h and a CLint [27] of 0.31 mL/min/g. The AUC(0-t) at 6 h [28] was 0.132 µM·h, the Vd [29] was 12.4 L/kg and the IC50 [30] was greater than 10000 nM. For the same compound, the half-life [31] was 11.8 h, the Ki [32] was 55.3 nM and the minimal effective dose [33] was 0.5 mg/kg. For the same compound, the concentration at 1 h [34] was 986 nM, the Vd [35] was 9.6 L/kg and the Tmax [36] was 1.7 h. It also gave an IC50 [37] greater than 10000 nM.

Source: ChEMBL document CHEMBL4007421, “Discovery and Preclinical Characterization of 3-((4-(4-Chlorophenyl)-7-fluoroquinoline-3-yl)sulfonyl)benzonitrile, a Novel Non-acetylenic Metabotropic Glutamate Receptor 5 (mGluR5) Negative Allosteric Modulator for Psychiatric Indications” (J Med Chem, 2017)
